Source: article PMC4242840 (The Journal of Cell Biology, 2014)
Each block holds one molecule with its values, some of them ahead of it.

Columns and labels:
RPL5 shuffle strain = experiment: complementation of rpl5Δ; format: cell-based, Saccharomyces cerevisiae; conditions: SDC+FOA, 30°C, 5 d
pre-60S particles [1] = experiment: affinity purification of Rpl5-FTpA constructs; format: cell-based, Saccharomyces cerevisiae; conditions: Flag-TEV-ProtA bait
Method in brief: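 Rpl5 variants tagged with Flag-TEV-ProtA were purified from a 2-liter yeast culture pellet. Steps: IgG-Sepharose 90 min, TEV elution 120 min, FLAG beads 45 min, FLAG-peptide elution. Eluates were run alongside pre-60S particles purified via Nsa2-FTpA and FTpA-Rsa4, then analysed by SDS-PAGE and Western blot.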

[2] = system: intracellular localization in yeast; experiment: in vivo localization of Rpl5-GFP; format: cell-based, Saccharomyces cerevisiae; conditions: GFP fusion, wild-type strain, fluorescence microscopy
Method in brief: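 A wild-type strain carried plasmid-borne Rpl5-GFP or Rpl5 Δloop2+3-GFP. Cells were grown to ~OD 0.5 in selective medium at 30°C, harvested and washed in water. They were imaged by fluorescence microscopy at room temperature (100×, NA 1.4 oil objective, EGFP filter set).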

wild-type yeast growth = experiment: dominant-negative phenotype upon GAL overexpression in wild-type yeast; format: cell-based, Saccharomyces cerevisiae; conditions: GAL promoter, galactose medium, 30°C, 2 or 3 d
[3] = system: Rsa4 shuffle strain (rsa4Δ); experiment: complementation of rsa4Δ; format: cell-based, Saccharomyces cerevisiae; conditions: SDC+FOA, 30°C, 2 d
pre-60S particles [4] = experiment: association with pre-60S particles; format: cell-based, Saccharomyces cerevisiae; conditions: 10–50% sucrose gradient, anti-ProtA Western blot
Method in brief: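 Wild-type yeast expressed plasmid-borne NSA2-FTpA or nsa2 Y90A-FTpA. Cells were treated with cycloheximide for 15 min and lysed with glass beads. Whole-cell lysates were fractionated on 10–50% sucrose gradients (16 h, 27,000 rpm, 0.4 ml fractions), and fractions were probed by Western blot with anti-ProtA to detect tagged Nsa2.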

Nsa2 = experiment: in vitro binding assay of Rsa4 mutants with MBP-Nsa2; design: species or system Saccharomyces cerevisiae; conditions: immobilized MBP-Nsa2, HIS-TEV-Rsa4 mutant in E. coli lysate; SDS-PAGE
Method in brief: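 Bait and prey were expressed in E. coli by IPTG induction for 3 h. MBP-Nsa2 was prepurified on SP Sepharose and bound to amylose resin; HIS-TEV-Rsa4 variants were Ni-NTA-purified. Beads were incubated 45 min with a 5× excess of Rsa4 mixed with MBP-depleted E. coli lysate as competitor. Beads were washed in 20 mM Hepes pH 7.5, 200 mM NaCl, 1 mM DTT and eluted in SDS sample buffer (10 min, 65°C). Eluates were run on 4–12% SDS-PAGE with Coomassie staining.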

B1: Rpl5Δloop2+3 (protein)
chain: MAFQKDAKSSAYSSRFQTPFRRRREGKTDYYQRKRLVTQHKAKYNTPKYRLVVRFTNKDIICQIISSTITGDVVLAAAYSHELPRYGITHGLTNWAAAYATGLLIARRTLQKLGLDETYKGPRPFKVFLDIGLQRTTTGARVFGALKGASDGGLYVPHSENRFPGWDRIFGGHVSQYMEELADDDEERFSELFKGYLADDIDADSLEDIYTSAHEAIRADPAFKPTEKKFTKEQYAAESKKYRQTKLSKEERAARVAAKIAALAGQQ
growth / viability (complementation) (RPL5 shuffle strain): lethal phenotype
co-purified Spb1 and Nop2 (pre-60S particles [1]): enriched
co-purified particles / Syo1 (pre-60S particles [1]): recovered its import factor Syo1 ([Kressler et al., 2012a]) and pre-60S particles
co-purified Nsa2 (pre-60S particles [1]; SDS-PAGE and Western blot): normal amounts of Nsa2
co-purified Rpl10 (uL16) (pre-60S particles [1]; SDS-PAGE and Western blot): lacked Rpl10 (uL16)
co-purified Rsa4 (pre-60S particles [1]; SDS-PAGE and Western blot): reduced levels of Rsa4
intracellular localization [2]: accumulated inside the nucleus

binding to Nsa2 (Nsa2): impaired binding to Nsa2 in vitro
B2: Rsa4 Y448E (protein)
chain: MSTLIPPPSKKQKKEAQLPREVAIIPKDLPNVSIKFQALDTGDNVGGALRVPGAISEKQLEELLNQLNGTSDDPVPYTFSCTIQGKKASDPVKTIDITDNLYSSLIKPGYNSTEDQITLLYTPRAVFKVKPVTRSSSAIAGHGSTILCSAFAPHTSSRMVTGAGDNTARIWDCDTQTPMHTLKGHYNWVLCVSWSPDGEVIATGSMDNTIRLWDPKSGQCLGDALRGHSKWITSLSWEPIHLVKPGSKPRLASSSKDGTIKIWDTVSRVCQYTMSGHTNSVSCVKWGGQGLLYSGSHDRTVRVWDINSQGRCINILKSHAHWVNHLSLSTDYALRIGAFDHTGKKPSTPEEAQKKALENYEKICKKNGNSEEMMVTASDDYTMFLWNPLKSTKPIARMTGHQKLVNHVAFSPDGRYIVSASFDNSIKLWDGRDGKFISTFRGHVASVEQVAWSSDCRLLVSCSKDTTLKVWDVRTRKLSVDLPGHKDEVYTVDWSVDGKRVCSGGKDKMVRLWTH
dominant-negative phenotype upon overexpression (wild-type yeast growth): less pronounced dominant-negative phenotype
growth / viability (complementation) [3]: blocked cell growth in vivo
association with pre-60S particles (pre-60S particles [4]): partly impaired in association with pre-60S particles
